This passage reports activity change, negative = viability loss and AC50 results from PubChem BioAssay AID493051 (Broad Institute, 2011).

Each structure is given as a SMILES string. Calls of active or inactive are those of the source.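 Rule for the calls: active = viability loss with dose, its half-maximal concentration at most ten times the top valid tested dose; inconclusive = flat viability loss of 30 to 70 percent, or poor fit; inactive = the rest.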

Test system in one test: not listed separately
Nature of the test: BJeH cell viability loss – BJeH cells, dry powder, set 2, counter-screen for Ras selective lethality project, dose response (AID 493051). The note with it: BJeH fibroblast viability, Alamar Blue fluorescence, 48 h; at 48 µM (top of the series). An outline of the steps: (§1)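 system = hTERT-immortalized BJ fibroblasts (BJeH) | signal = Alamar Blue fluorescence (544 nm ex, 590 nm em) | schedule = 48 h compound treatment at 37 °C, ~16 h dye incubation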
On the technique in general: A counterscreen serves to expose hits that act by an unwanted route or on another target.
Take `Cc1oc(C)c(C(=O)N2CCN(C(c3ccccc3)c3ccccc3)CC2)c1C`: the activity change, negative = viability loss is 49.1% (inactive).
The same measure, in the same setting: for `Cc1onc(C(=O)NCCNC(c2ccccc2)c2ccccc2)c1[N+](=O)[O-]` the value was -6.54% (inactive); for `CC(C)c1onc(C(=O)N2CCN(C(c3ccccc3)c3ccccc3)CC2)c1[N+](=O)[O-]`, 18.4% (inactive).
The same measure, in the same setting: for `Cc1onc(C(=O)N2CCN(C(c3ccccc3)c3ccccc3)CC2)c1C` the value was 46.9% (inactive).
The same measure, in the same setting: for `Cc1onc(C(=O)N2CCN(C(c3ccccc3)c3ccccc3)CC2)c1NS(C)(=O)=O` the value was 8.49% (inactive); for `Cc1ccc(C(=O)N2CCN(C(c3ccccc3)c3ccccc3)CC2)c([N+](=O)[O-])c1`, 19.4% (inactive); for `Cc1onc(C(=O)N2CCN(C(c3ccccc3)c3ccccc3)CC2)c1N`, 5.64% (inactive).
Take `CC(=O)Nc1c(C(=O)N2CCN(C(c3ccccc3)c3ccccc3)CC2)noc1C`: the activity change, negative = viability loss is 15.6% (inactive).
Still for that read-out and setting: for `O=C(c1noc2ccccc12)N1CCN(C(c2ccccc2)c2ccccc2)CC1` the value was 27.9% (inactive); for `Cc1onc(C(=O)N2CCN(C(c3ccncc3)c3ccncc3)CC2)c1[N+](=O)[O-]`, 4.32% (inactive); for `Cc1onc(C(=O)N2CCN(C(c3ccccc3)c3ccccc3)CC2)c1Br`, 22.7% (inactive).
As to `Cc1onc(C(=O)N2CCN(C(c3ccccn3)c3ccccn3)CC2)c1[N+](=O)[O-]`, the activity change, negative = viability loss is -5.34% (inactive).
For `O=[N+]([O-])c1ccc(CN2CCN(C(c3ccccc3)c3ccccc3)CC2)o1`, the activity change, negative = viability loss is -9.67% (inactive).

Staying with this test, now noted: BJeH fibroblast viability, Alamar Blue fluorescence, 48 h; at 68 µM (top of the series).
`COc1ccccc1N1CCN(C(=O)c2noc(C)c2[N+](=O)[O-])CC1`: the activity change, negative = viability loss was 10.7% (inactive).
Same read-out and setting: for `Cc1onc(C(=O)N2CCN(Cc3ccccc3)CC2)c1[N+](=O)[O-]` the value was 7.25% (inactive); for `Cc1onc(C(=O)NCc2ccc(F)cc2)c1[N+](=O)[O-]`, 13.9% (inactive).
On the same count and under the same terms, for `Cc1onc(C(=O)N2CCOCC2)c1[N+](=O)[O-]` the value was 10.9% (inactive); for `CCOC(=O)N1CCN(C(=O)c2noc(C)c2[N+](=O)[O-])CC1`, 7.91% (inactive); for `Cc1cc(C(=O)N2CCN(Cc3ccccc3)CC2)no1`, 3.96% (inactive).

The test system of a further test is BJeH fibroblast viability, Alamar Blue fluorescence, 48 h. The description is as above.
Conditions: not given
An outline of the steps: as §1
With `O=C(c1ccc([N+](=O)[O-])o1)N1CCN(C(c2ccccc2)c2ccccc2)CC1`, the AC50 is 17.7 µM.
For `COc1ccc(C(c2ccc(OC)cc2)N2CCN(C(=O)c3noc(C)c3[N+](=O)[O-])CC2)cc1`, the AC50 was 9.36 µM.
The same measure, in the same setting: for `Cc1onc(C(=O)N2CCN(C(c3ccccc3)c3ccc(Cl)cc3)CC2)c1[N+](=O)[O-]` (stereo not given) the value was 0.958 µM; for `Cc1onc(C(=O)N2CCN(C(c3ccc(Cl)cc3)c3ccc(Cl)cc3)CC2)c1[N+](=O)[O-]`, 0.628 µM; for `Cc1onc(C(=O)N2CCN(C(c3ccccc3)c3ccccc3)CC2)c1[N+](=O)[O-]`, 7.89 µM.
On the same count and under the same terms, for `O=C(NCCNC(c1ccccc1)c1ccccc1)c1ccc([N+](=O)[O-])o1` the value was 3.33 µM; for `COc1ccc(C(c2ccc(OC)cc2)N2CCN(C(=O)c3ccc([N+](=O)[O-])o3)CC2)cc1`, 6.29 µM; for `Cc1onc(C(=O)N2CCCN(C(c3ccccc3)c3ccccc3)CC2)c1[N+](=O)[O-]`, 5.13 µM.
Same read-out and setting: for `Cc1onc(C(=O)N2CCN(C(c3ccc(F)cc3)c3ccc(F)cc3)CC2)c1[N+](=O)[O-]` the value was 1.49 µM.
Turning to `O=C(c1ccc([N+](=O)[O-])o1)N1CCN(C(c2ccc(F)cc2)c2ccc(F)cc2)CC1`, the AC50 was 11.8 µM.
`O=C(c1ccc([N+](=O)[O-])o1)N1CCCN(C(c2ccccc2)c2ccccc2)CC1`: the concentration at half-maximal activity (AC50) was 63.2 µM.

A word on the AC50: it is the midpoint of the concentration-response curve, whichever way the signal moves.
